Measurements taken from ChEMBL document CHEMBL4316619 (Bioorg Med Chem Lett, 2019).
Activity calls are given as the source filed them. The rule behind the calls is not given here.

What was measured:
[1] = system: Influenza A virus; experiment: Antiviral activity against Influenza A virus (A/California/7/2009(H1N1)) infected in MDCK cells assessed as reduction in virus-induced cytopathic effect measured on day 5 by Celltiter-Glo luminescence assay; assay type: functional, organism-based; conditions: 120 h
Summary of the method: (§1)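 MDCK cells were infected with seasonal influenza A strains through NIAID resources and scored for protection from virus-induced cell death. Compounds were tested at four concentrations (0.8, 4, 20, 100 μM). EC50/EC90 (reduction of viral cell death) and CC50 (reduction of cell viability) were derived in μM, and SI50 = CC50/EC50.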

[2] = system: MDCK; experiment: (§2) Cytotoxicity against MDCK cells assessed as reduction in cell viability measured on day 5 by Celltiter-Glo luminescence assay; assay type: cell-based, Canis lupus familiaris; conditions: dog, mdck; summary of the method: as §1
[3] = system: Influenza A virus; experiment: Antiviral activity against Influenza A virus A/PR/8/34 (H1N1) infected in MDCK cells assessed as fold reduction in virus titer at 10 uM measured after 48 hrs by hemagglutination assay relative to control; assay type: functional, A/Puerto Rico/8/1934(H1N1)
Summary of the method: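 MDCK cells were infected with A/PR/8/34 (H1N1) at MOI 0.1 and incubated with compound for 48 h. Supernatant virus was then quantified by hemagglutination assay and standard TCID50 analysis. The single-concentration screen used 10 μM and reports fold reduction in titer. Dose-response runs used triplicate cultures, with percent titer decrease back-calculated from TCID50.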

[4] = system: Influenza B virus; experiment: Antiviral activity against Influenza B virus (B/Brisbane/60/2008) infected in MDCK cells assessed as reduction in virus-induced cytopathic effect measured on day 5 by Celltiter-Glo luminescence assay; assay type: functional, organism-based
[5] = system: Influenza A virus H3N2; experiment: Antiviral activity against Influenza A virus (A/Brisbane/10/2007(H3N2)) infected in MDCK cells assessed as reduction in virus-induced cytopathic effect measured on day 5 by Celltiter-Glo luminescence assay; assay type: functional, organism-based; conditions: 120 h; summary of the method: as §1
[6] = system: MDCK; experiment: Cytotoxicity against MDCK cells assessed as reduction in cell viability measured after 48 hrs by CellTiter Glo assay; assay type: cell-based, Canis lupus familiaris; conditions: dog
Summary of the method: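 MDCK cells were incubated with compound under the conditions of the 48 h replication assay. Cytotoxicity was read with the CellTiter-Glo ATP viability assay. Follow-up viability testing used 5, 10, 50 and 100 μM.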

[7] = Cmax in C57BL/6 mouse lung at 30 mg/kg, ip; assay type: ADME, organism-based; parameters: dose 30 mg/kg, route intraperitoneal
Summary of the method: (§3)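 Male C57BL/6 mice received a single intraperitoneal dose of 30 mg/kg (N=3). Compound concentrations were followed over time in plasma, liver and lung. Tmax, Cmax, terminal t1/2, AUClast and AUCINF were derived from the mean concentration-time profiles.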

[8] = Tmax in C57BL/6 mouse liver at 30 mg/kg, ip; assay type: ADME, organism-based
Summary of the method: (§4)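 Male C57BL/6 mice, single intraperitoneal 30 mg/kg dose, N=3. Plasma, liver and lung concentrations followed over time to give concentration-time profiles, from which Tmax, Cmax, terminal t1/2, AUClast and AUCINF were derived.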

[9] = Toxicity in C57BL/6 mouse assessed as effect on lungs at 30 mg/kg, ip; assay type: organism-based; conditions: in vivo
[10] = Stability of the compound in mouse liver microsomes assessed as parent compound remaining measured immediately; assay type: ADME, Microsome; conditions: read-out: Stability
Summary of the method: (§5)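 Mouse liver microsomes; percent parent compound remaining measured at 0, 15 and 30 min.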

[11] = Aqueous kinetic solubility of the compound; assay type: physicochemical; conditions: buffer
[12] = Cmax in C57BL/6 mouse plasma at 30 mg/kg, ip; assay type: ADME, organism-based; parameters: dose 30 mg/kg, route intraperitoneal; conditions: C57BL/6, mouse, plasma, read-out: Cmax; summary of the method: as §3
[13] = Tmax in C57BL/6 mouse lung at 30 mg/kg, ip; assay type: ADME, organism-based; summary of the method: as §4
[14] = AUC (infinity) in C57BL/6 mouse plasma at 30 mg/kg, ip; assay type: ADME, organism-based; parameters: dose 30 mg/kg, route intraperitoneal, time infinity; summary of the method: as §3
[15] = Stability of the compound in mouse liver microsomes assessed as parent compound remaining measured after 30 mins; assay type: ADME, Microsome; conditions: read-out: Stability; summary of the method: as §5
[16] = AUC (infinity) in C57BL/6 mouse lung at 30 mg/kg, ip; assay type: ADME, organism-based; parameters: dose 30 mg/kg, route intraperitoneal, time infinity; summary of the method: as §3
[17] = Toxicity in C57BL/6 mouse assessed as adverse effect at 30 mg/kg, ip; assay type: organism-based; conditions: in vivo
[18] = Apparent permeability across apical to basolateral side in human Caco2 cells measured after 2 hrs; assay type: ADME, cell-based; conditions: caco-2, 2 h
Summary of the method: (§6)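 Permeability was measured across Caco-2 monolayers in both directions, apical to basolateral and basolateral to apical. […] Runs were done with and without 3% BSA, and mass recovery (%) was reported for each direction. Efflux ratio = Papp B→A / Papp A→B.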

[19] = as §2; assay type: cell-based, Canis lupus familiaris; conditions: dog, MDCK cells; summary of the method: as §1
[20] = Toxicity in C57BL/6 mouse assessed as effect on liver at 30 mg/kg, ip; assay type: organism-based; conditions: in vivo
[21] = Cmax in C57BL/6 mouse liver at 30 mg/kg, ip; assay type: ADME, organism-based; parameters: dose 30 mg/kg, route intraperitoneal; summary of the method: as §3
[22] = AUClast in C57BL/6 mouse plasma at 30 mg/kg, ip; assay type: ADME, organism-based; parameters: dose 30 mg/kg, route intraperitoneal, time 0 - last; summary of the method: as §3
[23] = AUClast in C57BL/6 mouse liver at 30 mg/kg, ip; assay type: ADME, organism-based; parameters: dose 30 mg/kg, time 0 - last, route intraperitoneal; summary of the method: as §3
[24] = Terminal half life in C57BL/6 mouse lung at 30 mg/kg, ip; assay type: ADME, organism-based; conditions: read-out: beta t1/2 (converted); summary of the method: as §4
[25] = AUC (infinity) in C57BL/6 mouse liver at 30 mg/kg, ip; assay type: ADME, organism-based; parameters: dose 30 mg/kg, time infinity, route intraperitoneal; summary of the method: as §3
[26] = Apparent permeability across basolateral to apical side in human Caco2 cells measured after 2 hrs; assay type: ADME, cell-based; conditions: caco-2, 2 h; summary of the method: as §6
[27] = AUClast in C57BL/6 mouse lung at 30 mg/kg, ip; assay type: ADME, organism-based; parameters: dose 30 mg/kg, route intraperitoneal, time 0 - last; summary of the method: as §3
[28] = Tmax in C57BL/6 mouse plasma at 30 mg/kg, ip; assay type: ADME, organism-based; conditions: C57BL/6, mouse, plasma, read-out: Tmax; summary of the method: as §4
[29] = Terminal half life in C57BL/6 mouse liver at 30 mg/kg, ip; assay type: ADME, organism-based; conditions: read-out: beta t1/2 (converted); summary of the method: as §4
[30] = Terminal half life in C57BL/6 mouse plasma at 30 mg/kg, ip; assay type: ADME, organism-based; conditions: C57BL/6, mouse, plasma, read-out: beta t1/2 (converted); summary of the method: as §4
[31] = system: Saccharomyces cerevisiae; experiment: Effect on growth of Yeast 9526-6-2 harboring pYES at 50 uM measured up to 60 hrs; assay type: organism-based; conditions: in vivo
Summary of the method: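 Control yeast carrying empty pYES and NS1-expressing NS1-pYES strain grown with DMSO or compound at 50 μM. Growth measured as OD600 at 22, 42 and 60 h.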

[32] = Stability of the compound in mouse liver microsomes assessed as parent compound remaining measured after 15 mins; assay type: ADME, Microsome; conditions: read-out: Stability; summary of the method: as §5

CCOc1cc(-c2c(C#N)c(O)nc3c2c(C)nn3-c2ccc(F)cc2)ccc1O
EC50 [1]: 1.7 µM | EC90 [1]: 4.9 µM | CC50 [2]: > 50 µM | fold change (FC) [3]: 2 | Activity [4]: inactive | EC50 [5]: 47.6 µM | EC90 [5]: > 50 µM | Activity [6]: Non-Toxic

COc1cc(-c2ccnc3c2c(C)nn3-c2cccc(C(F)(F)F)c2)ccc1O
Cmax [7]: 36200 ng/mL | Tmax [8]: 4.98 min | Activity [9]: Non-Toxic | remaining at 0 min [10]: 100% | Kinetic_solubility [11]: 1.7 µM | Cmax [12]: 4470 ng/mL | Tmax [13]: 4.98 min | AUC(0-inf) [14]: 5970 ng·h/mL | remaining at 0.5 h [15]: 16% | AUC(0-inf) [16]: 49100 ng·h/mL | Activity [17]: Non-Toxic | Papp [18]: 0.13 ×10⁻⁶ cm/s | CC50 at 5 day [19]: 24.5 to 49 µM | Activity [20]: Non-Toxic | Cmax [21]: 64000 ng/mL | AUC(0-t) [22]: 5960 ng·h/mL | AUC(0-t) [23]: 119000 ng·h/mL | half-life [24]: 5 h | AUC(0-inf) [25]: 120000 ng·h/mL | Papp [26]: 0.38 ×10⁻⁶ cm/s | AUC(0-t) [27]: 49100 ng·h/mL | Tmax [28]: 4.98 min | half-life [29]: 5.3 h | Activity [6]: Non-Toxic | half-life [30]: 5.2 h | Activity [31]: Non-Toxic | remaining at 0.25 h [32]: 25%
